Source: PubChem (several laboratories)
A selection: hits, their analogues and other compounds. The true share with any hit is near 2.2%.
Exocytosis inh: lytic granule exocytosis inhibition; TALL-104 LAMP-1 surface exposure, flow cytometry; cells stimulated with thapsigargin and PMA; inhibition, % at 10 µM; 360,000 compounds, 0.66% hits; AID 651702;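 active means inhibition above about 55%, limit read from the data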
ABHD5 PLIN5 PPI: inhibitors of human ABHD5-perilipin-5 interaction; Split G. princeps luciferase complementation, luminescence, 4 h; inhibition, % at 4 µM; 360,000 compounds, 0.78% hits;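 active means inhibition above the mean inhibition across every tested compound plus 3 SD, cut at about 22% in these data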;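 further: 0% = DMSO only wells and the 100% control is not disclosed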
HKDC1 inhibitor: blocks human hexokinase HKDC1 activity. Q2TB90. recombinant HKDC1, G6PDH/diaphorase resazurin coupled fluorescence. inhibition, % at 20 µM. 340,000 compounds, 0.16% hits. AID 493160;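 active means inhibition above about 35% when tested at 20 µM, limit read from the data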;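 further: plate controls were DMSO wells with enzyme for no effect and DMSO wells lacking enzyme for full effect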
Target sequence (Q2TB90 whole entry, looked up): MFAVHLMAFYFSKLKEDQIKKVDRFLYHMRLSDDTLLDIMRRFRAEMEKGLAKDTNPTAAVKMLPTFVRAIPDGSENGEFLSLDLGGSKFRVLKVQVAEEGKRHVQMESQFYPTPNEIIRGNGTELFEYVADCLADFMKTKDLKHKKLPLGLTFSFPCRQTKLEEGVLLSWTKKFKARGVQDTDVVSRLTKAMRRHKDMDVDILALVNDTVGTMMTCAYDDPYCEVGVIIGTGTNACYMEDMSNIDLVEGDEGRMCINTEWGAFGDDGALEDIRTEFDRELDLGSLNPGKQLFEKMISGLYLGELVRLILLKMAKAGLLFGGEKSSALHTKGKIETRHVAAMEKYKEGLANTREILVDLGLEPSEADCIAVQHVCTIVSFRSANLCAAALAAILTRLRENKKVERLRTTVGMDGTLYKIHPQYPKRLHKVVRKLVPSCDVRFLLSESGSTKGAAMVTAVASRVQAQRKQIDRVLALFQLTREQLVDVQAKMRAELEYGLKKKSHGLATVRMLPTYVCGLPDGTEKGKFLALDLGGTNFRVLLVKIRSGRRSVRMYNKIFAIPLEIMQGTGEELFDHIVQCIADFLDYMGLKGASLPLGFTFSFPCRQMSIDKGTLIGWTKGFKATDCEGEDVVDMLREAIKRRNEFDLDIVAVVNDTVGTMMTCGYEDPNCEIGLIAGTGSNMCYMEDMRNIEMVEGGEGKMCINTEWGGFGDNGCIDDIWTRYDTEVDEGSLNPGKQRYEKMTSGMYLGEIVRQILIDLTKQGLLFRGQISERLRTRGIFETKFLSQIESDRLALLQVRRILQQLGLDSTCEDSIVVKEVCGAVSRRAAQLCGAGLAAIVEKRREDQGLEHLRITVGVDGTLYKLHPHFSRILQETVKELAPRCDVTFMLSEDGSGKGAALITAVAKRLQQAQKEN
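Material: recombinant HKDC1 hexokinase; Amount: HKDC1 at 5 µg/mL; Medium: Tris pH 8.0 buffer with MgCl2, Tween-20, BSA, BME; Schedule: 90 min reaction incubation at room temperature, dark; Technique: coupled resazurin fluorescence, excitation 525 nm, emission 613 nm.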
PfG6PD inh: PfG6PD (Plasmodium falciparum) enzyme inhibition; PfGluPho enzyme, NADPH resazurin-diaphorase fluorescence; inhibition, % at 20 µM; 350,000 compounds, 0.78% hits; AID 504690;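 active means inhibition reaching at least a set limit at 20 µM in the primary screen, cut at about 59% in these data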;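 further: 0% = DMSO wells with substrate and 100% = DMSO wells lacking glucose-6-phosphate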
Active calls of the source: *; x = no result shown.

SMILES | Exocytosis inh | ABHD5 PLIN5 PPI | HKDC1 inhibitor | PfG6PD inh
O=C(O[C@@H]1OC2COC(=O)c3cc(O)c(O)c(O)c3-c3c(cc(O)c(O)c3O)C(=O)O[C@@H]([C@H]1O)[C@@H]2O)c1cc(O)c(O)c(O)c1 | -4 | 28* | 7 | 111*
CS(=O)(=O)c1ncc(Cl)c(C(=O)Nc2ccc(N3CCOCC3)cc2)n1 | 16 | 60* | -7 | 16
Cc1ccc(C(CNS(=O)(=O)c2ccc(Cl)cc2)N2CCN(C)CC2)cc1 (configuration not stated) | -3 | 10 | -2 | 0
O=c1[nH]c2ccccc2c(O)c1O | 0 | 98* | -10 | 75*
CSc1nc(N(CCO)CCO)c2sc3nc(-c4ccco4)c4c(c3c2n1)CCC4 | -2 | 22* | 37* | 40
COc1ccccc1C(=O)NC(=S)Nc1ccc(NC(=O)c2ccco2)cc1 | 68* | 0 | 6 | 0
CN(C)C/C=C/C(=O)Nc1cccc(-c2c[nH]c3ncnc(Oc4ccc(NC(=O)CC(=O)Nc5ccc(F)cc5)cc4F)c23)c1 | -33 | 24* | 4 | 34
S=C(NCCc1ccccc1)Nc1ccccn1 | -2 | 1 | -9 | 16
COc1ccccc1NC(=O)CSc1c2c(nc3ccccc13)CCC2 | -3 | 1 | -3 | 26
CN(C)c1nc(=NCc2ccco2)ss1 | 76* | 90* | -24 | 56
Cc1c(NC(=O)CN2CCN(c3ccc(O)cc3)CC2)c(=O)n(-c2ccccc2)n1C | 0 | 1 | -2 | 58
CCOC(=O)C1(Cc2cccc(Cl)c2)CCCN(CCO)C1 (configuration not stated) | 2 | 2 | -9 | 15
c1ccc(-c2csc3ncnc(NCCCN4CCOCC4)c23)cc1 | -3 | -5 | -7 | 6
CC(C)S(=O)(=O)c1cnc(-c2cccnc2)nc1N | 6 | -5 | 1 | -1
CCCN1CCN(C(=O)c2oc3ccccc3c2NC(=O)C2CC2)CC1 | -3 | 10 | 1 | 6
CCc1ccc(CNC(=O)c2ccc(OC3CCN(C(=O)COC)CC3)cc2)nc1 | 0 | -2 | -8 | -7
COc1ccc(-c2nc3c(c(SCC(=O)Nc4cccc(O)c4)n2)Cc2c(CO)cnc(C)c2O3)cc1 | 6 | 33* | 4 | -4
OCCOCCN1CCN(C(c2ccccc2)c2ccc(Cl)cc2)CC1 (configuration not stated) | 8 | 3 | -2 | -4
C=CCOc1c(CNc2ccc3[nH]c(=O)[nH]c3c2)cccc1OC | 5 | 1 | -1 | 21
O=[N+]([O-])c1ccc(OC(F)F)c(/C=N/n2cnnc2)c1 | -2 | 5 | 8 | -16
COc1ccc(CNC(=O)Cn2cc(C)c(=O)[nH]c2=O)cc1 | 1 | -2 | -4 | -4
Cc1coc2c(C)c3oc(=O)c(CCC(=O)N4CCC(C(=O)NCCCC(=O)O)(c5ccccc5)CC4)c(C)c3cc12 | 1 | -3 | -6 | 0
Cc1nc2ccc([N+](=O)[O-])cc2nc1C | 10 | 4 | -3 | -3
COc1cccc(C=NCCCN=Cc2cccc(OC)c2O)c1O | 19 | -4 | 0 | 25
Nc1cc2[nH]c(=O)c3ccccc3c2cc1[N+](=O)[O-] | -6 | -5 | 22 | 45
SMILES | Exocytosis inh | ABHD5 PLIN5 PPI | HKDC1 inhibitor | PfG6PD inh
Cc1ccc(N=N/C(=C\O)C(=O)c2ccncc2)cc1 | 4 | -6 | 9 | 2
CCN(CC)C(=O)CSc1nc(N)c(C#N)c(-c2cccs2)c1C#N | 0 | -2 | 10 | -4
CN(Cc1ccccc1)C(=O)c1csc([C@H]2C[C@H](O)[C@@H](CO)O2)n1 | 2 | -4 | x | x
CCOC(=O)c1ccc(S(=O)(=O)N2CCN(C/C=C/c3ccccc3)CC2)cc1 | 3 | -4 | -2 | 8
O=C(/C=C/c1ccco1)Oc1cc(Br)cc(/C=N/NC(=O)c2ccccc2O)c1 | 78* | 2 | -19 | -35
O=C(Nc1ccc(Cl)cc1)C(Cl)C(=O)c1ccccc1 (configuration not stated) | 96* | 16 | 17 | 4
CCSc1nnc(Nc2ccccc2)s1 | 1 | 1 | -5 | -5
Cc1occc1-c1nnc(SCC(=O)NCc2ccco2)n1CC(C)C | 0 | 23* | 3 | 9
CCCC[C@@H]1Cc2[nH][nH]c(=O)c2[C@H](c2ccc(C(C)C)cc2)O1 | 3 | 23* | x | x
CCOC(=O)c1sc2nc(N3CCCC3)c3c(c2c1N)CC(C)(C)OC3 | -1 | -6 | 2 | -3
Cc1c(N2C(=O)/C(=C\c3ccc(N(C)C)cc3)N(C)C2=S)c(=O)n(-c2ccccc2)n1C | -2 | 22* | -1 | 33
CSc1ccc(/C=C/C(=O)c2ccc(NC(=O)C(C)C)cc2)cc1 | -3 | 23* | 11 | -4
O=[N+]([O-])c1ccc(NN=Cc2ccccc2O)nc1 | 4 | 4 | 7 | 10
CCOC(=O)c1c(C)oc2c1c1c(c3ccccc32)OCN(Cc2cccnc2)C1 | 1 | -46 | 17 | 41
CC[n+]1c(/C=C(\C)SC)sc2ccccc21 | -3 | -7 | -1 | -2
O=C1c2ccccc2C(=O)N1CCCc1cn(C[C@H]2CC[C@@H]([C@@H]3CC[C@H](Cn4cc(CCCN5C(=O)c6ccccc6C5=O)nn4)O3)O2)nn1 | 67* | 7 | -3 | 8
COc1cc(/C=C/C(=O)c2ccc(NS(=O)(=O)c3ccc(C)cc3)cc2)ccc1OC(F)F | -2 | 22* | -1 | 10
CC(C)(C)c1nnc(NC(=O)c2ccc3c(c2)OCO3)s1 | -5 | -3 | -6 | 105*
C#CCOCCOCCOCCNc1nc(N2CCN(C(=O)CCCCCCCCCCNC(=O)Cn3cc(CCCCCN)nn3)CC2)nc(N2CCN(C(=O)CCCCCCCCCCNC(=O)[C@H]([C@@H](C)CC)n3cc(CCCCCN)nn3)CC2)n1 | 0 | 34* | -14 | 66*
COc1cccc(-c2c(C(=O)N/N=C/c3cccs3)nnn2-c2nonc2N)c1 | 4 | 2 | 11 | 59*
Cc1ccc(-c2ccc(/C=C3\SC(N4CCOCC4)=NC3=O)o2)cc1 | 60* | 13 | 5 | 21
O=C(COC(=O)c1ccc(S(=O)(=O)N2CCOCC2)cc1)NCc1ccco1 | -2 | 5 | x | 5
COc1cc(OC)cc(-c2c(C#Cc3ccsc3)c3cc(-c4ccc(C(N)=O)cc4)ccc3n2C)c1 | 94* | -5 | 6 | 8
CC(=O)Oc1ccc(C(=O)Nc2ccccc2NC(=O)c2ccc(OC(C)=O)cc2)cc1 | 58* | -6 | -8 | 3
COC(=O)CS(=O)(=O)c1nnc([C@H](Cc2ccccc2)NC(=O)OC(C)(C)C)o1 | 23 | 56* | 3 | 46
CCc1nnc(NC(=O)CSc2nc(C)cs2)s1 | 1 | 1 | -2 | -6
O=S(=O)(Nc1ncccn1)c1ccc(F)cc1 | 0 | 9 | -4 | 2
